Experiments:
[1] = Dissociation constants determined by potentiometry at 25 degree celsius (phenolic group); type: physicochemical
How it was run: (§1)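 Potentiometric titration at 25 ± 1 °C with ionic strength held at 0.1 M by KCl. Excess HCl added, then back-titrated with 0.01 N NaOH. Curves run in triplicate. pKa derived by non-logarithmic linearization of the titration curve, corrected for dilution during titration.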

[2] = Dissociation constants determined by potentiometry at 25 degree celsius (Amino group); type: physicochemical; how it was run: as §1
[3] = The isoelectric point (pI) as the arithmetic mean of pKa1 and pKa2; type: physicochemical
[4] = Percent of zwitter ion formed, was determined at pH 7.4; type: ADME

Compound | PKa1 [1] | PKa2 [2] | pI [3] | Z [4] [%]
CCc1ccc(OC)c(C(=O)NC[C@@H]2CCCN2CC)c1O | 8.71 | 9.57 | 9.14 | 5
CCN1CCC[C@H]1CNC(=O)c1c(OC)ccc(Cl)c1O | 7.13 | 9.66 | 8.4 | 65
CCN1CCC[C@H]1CNC(=O)c1c(OC)ccc([N+](=O)[O-])c1O | 5.81 | 9.16 | 7.49 | 96
CCc1cc(Cl)c(O)c(C(=O)NC[C@@H]2CCCN2CC)c1OC | 6.88 | 9.6 | 8.24 | 76
CCN1CCC[C@H]1CNC(=O)c1c(O)c(Br)cc(Br)c1OC | 5.94 | 9.18 | 7.56 | 95
COc1c(Cl)cc(Cl)c(O)c1C(=O)NC1CCN(C)CC1 | 5.96 | 9.12 | 7.54 | 95
CCc1cc(CC)c(OC)c(C(=O)NC[C@@H]2CCCN2CC)c1O | 7.28 | 9.55 | 8.42 | 56
CCN1CCC[C@H]1CNC(=O)c1c(O)cccc1OC | 8.7 | 9.56 | 9.13 | 5
CCc1cc(Cl)c(OC)c(C(=O)NC[C@@H]2CCCN2CC)c1O [ETICLOPRIDE] | 6.93 | 9.67 | 8.3 | 74
CCN1CCC[C@H]1CNC(=O)c1c(O)c(Cl)cc(Cl)c1OC [RACLOPRIDE] | 5.81 | 9.21 | 7.51 | 96

Reference: ChEMBL document CHEMBL1126809, “Effects of solvation on the ionization and conformation of raclopride and other antidopaminergic 6-methoxysalicylamides: insight into the pharmacophore” (J Med Chem, 1993)
